# Measurements from ChEMBL document CHEMBL1132417, “Novel esters and amides of nonsteroidal antiinflammatory carboxylic acids as antioxidants and antiproliferative agents” (J Med Chem, 1999).
# Key:
# Bos taurus = organism: Bos taurus; assay: Inhibition of [Fe(2+)]/ascorbate-induced oxidation of bovine heart membranes(antioxidant BHMLO); format: functional
# Method in brief: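 Bovine heart membranes (KCl-washed, 100000g pellet, 20 mg/mL protein stock in 25 mM HEPES/150 mM NaCl pH 7.4) were preincubated with compound for 30 min at 37 °C. Peroxidation was started with FeCl2/ascorbic acid and run for 15 min at 21 °C. TBARS were developed by heating at 80 °C and read at 540 nm against a malonaldehyde bis(dimethyl acetal) standard curve. IC50 by linear regression.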
# [1] = Inhibition of proliferation measured by inhibition of [3H]thymidine incorporation by HMVEC-L cells; format: functional, cell-based, Homo sapiens
# Method in brief: (§1)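 Human lung microvascular endothelial cells (HMVEC-L, donor, passages 3–9) were grown in EGM-MV to 75–90% confluence. Cells were given compound in fresh medium at 37 °C for 18 h, then pulsed 6 h with [3H]thymidine (2.5 μCi per 200 μL). TCA-precipitated DNA was solubilised in SDS and counted by liquid scintillation. IC50 by linear regression, or % inhibition at the stated concentration.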
# [2] = (§2) Compound was evaluated for in vitro inhibition of proliferation measured by inhibition of [3H]thymidine incorporation by HMVEC-L cells; format: functional, Homo sapiens; parameters: concentration or dose not given beside the values; method in brief: as §1
# HMVEC-L = assay: as §2; format: functional; parameters: concentration or dose not given beside the values; conditions: Homo sapiens, dose or concentration not given here; method in brief: as §1
Molecule,IC50 (Bos taurus) [µM],IC50 [1] [µM],Inhibition [2] [%],inhibition (HMVEC-L) [%]
COc1ccc2cc(C(C)C(=O)NCCC3(C)Cc4c(C)c(O)c(C)c(C)c4O3)ccc2c1 (stereo not drawn),5.6,1.9,,
Cc1c(C)c2c(c(C)c1O)CCC(C)(C(=O)O)O2 (stereo not drawn) [TROLOX],25.6,,20,
Cc1c(C)c2c(c(C)c1O)CCC(C)(CCO)O2 (stereo not drawn),3.82,,30,
COc1ccc2cc([C@H](C)C(=O)OCC[C@]3(C)CCc4c(C)c(O)c(C)c(C)c4O3)ccc2c1,9.6,16.4,,
COc1ccc2cc([C@H](C)C(=O)OCCC3(C)Cc4c(C)c(O)c(C)c(C)c4O3)ccc2c1 (stereo in doubt; 2b),5.2,16.6,,
COc1ccc2cc(C(C)C(=O)OCC3(C)Cc4c(C)c(O)c(C)c(C)c4O3)ccc2c1 (stereo not drawn),4.83,7.3,,
COc1ccc2cc(CC(=O)O)ccc2c1 [6-METHOXY-2-NAPHTHYLACETIC ACID],,,5,
COc1ccc2cc(C(C)C(=O)NCC3(C)CCc4c(C)c(OC(C)=O)c(C)c(C)c4O3)ccc2c1 (stereo not drawn),1.6,3.3,,
COc1ccc2cc([C@H](C)C(=O)NCC3(C)CCc4c(C)c(O)c(C)c(C)c4O3)ccc2c1 (stereo partly drawn),2.5,4.3,,
COc1ccc2cc([C@H](C)C(=O)OCC3(C)COc4c(C)c(C)c(O)c(C)c43)ccc2c1 (stereo partly drawn),5.2,19,,
COc1ccc2cc(C(C)C(=O)NCC3(C)CCc4c(C)c(O)c(C)c(C)c4O3)ccc2c1 (stereo not drawn),3.99,4.3,,
COc1ccc2cc([C@@H](C)C(=O)OCC[C@@]3(C)CCc4c(C)c(O)c(C)c(C)c4O3)ccc2c1,,22,,
COc1ccc2cc(C(C)C(=O)OCCC3(C)CCc4c(C)c(OC(C)=O)c(C)c(C)c4O3)ccc2c1 (stereo not drawn),4.5,11.5,,
COc1ccc2cc(CC(=O)OCCC3(C)CCc4c(C)c(O)c(C)c(C)c4O3)ccc2c1 (stereo not drawn),4.5,,44,
COc1ccc2cc([C@@H](C)C(=O)NCC3(C)CCc4c(C)c(O)c(C)c(C)c4O3)ccc2c1 (stereo partly drawn),4.8,4.5,,
COc1ccc2cc([C@H](C)C(=O)OCCC3(C)CCc4c(C)c(O)c(C)c(C)c4O3)ccc2c1 (stereo partly drawn),7.66,12.9,,
VITAMIN E [listing 1 of 2 here],5170,,,
COc1ccc2cc([C@H](C)C(=O)OCCC3(C)Cc4c(C)c(O)c(C)c(C)c4O3)ccc2c1 (stereo in doubt; 2a),4.87,9.1,,
COc1ccc2cc([C@H](C)COC(=O)CC3(C)CCc4c(C)c(O)c(C)c(C)c4O3)ccc2c1 (stereo partly drawn),4.4,12,,
COc1ccc2cc(C(C)C(=O)OCCC3(C)CCc4c(C)c(OC)c(C)c(C)c4O3)ccc2c1 (stereo not drawn),14000,25,,
COc1ccc2cc([C@H](C)C(=O)NCC3(C)CCc4c(C)c(OC(C)=O)c(C)c(C)c4O3)ccc2c1 (stereo partly drawn),,4,,
VITAMIN E [listing 2 of 2 here],,,,22
COc1ccc2cc(C(C)C(=O)NCCC3(C)CCc4c(C)c(O)c(C)c(C)c4O3)ccc2c1 (stereo not drawn),4.67,7.4,,
COc1ccc2cc([C@H](C)C(=O)O)ccc2c1 [NAPROXEN],,> 50,,
COc1ccc2cc(C(C)C(=O)OCC3(C)CCc4c(C)c(O)c(C)c(C)c4O3)ccc2c1 (stereo not drawn),4.36,11.3,,
COc1ccc2cc([C@H](C)C(=O)OCCC3(C)Cc4c(C)c(O)c(C)c(C)c4O3)ccc2c1 (stereo in doubt; 2c),5.1,16.4,,
"COc1ccc2cc(C(C)C(=O)OCC[C@@]3(C)CCc4c(C)c(O)c(C)c(C)c4O3)ccc2c1 (single isomer, unassigned)",11.6,11.7,,
